Data on seven compounds can be found in ChEMBL document CHEMBL1795271, “7-Alkyl-N(2)-substituted-3-deazaguanines. Synthesis, DNA polymerase III inhibition and antibacterial activity” (Bioorg Med Chem Lett, 2011).

Broadly, the Ki is a dissociation constant, usually derived from enzyme kinetics or from competition with a known ligand. The term MIC denotes the smallest concentration in the dilution series that meets the test's criterion for growth inhibition. Broadly, the inhibition is the drop in the measured response relative to a control, in per cent.

Experiment [1] is described as follows: (§1) Inhibition of Bacillus subtilis DNA polymerase 3C assessed as incorporation of [3H]TMP into activated calf thymus DNA incubated with dATP, dCTP and [3H]TTP in absence of dGTP. In outline:
(§2)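 Recombinant B. subtilis pol IIIC assayed on activated calf thymus DNA with dATP, dCTP and [³H]TTP, without competitor dGTP. Read-out was [³H]TMP incorporation. Ki values are averages of at least two independent experiments.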

A short description of experiment [2]: (§3) Inhibition of Bacillus subtilis DNA polymerase 3E assessed as incorporation of [3H]TMP into activated calf thymus DNA incubated with dATP, dCTP and [3H]TTP in absence of dGTP. An outline of the steps: (§4)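 Enzymes: recombinant B. subtilis pol IIIE and E. coli three-subunit pol III core. Each was assayed with activated calf thymus DNA, dATP, dCTP and [3H]TTP, without the competitor dGTP. [3H]TMP incorporation was measured and Ki derived. Values are averages of at least two independent experiments.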

Experiment [3] in a line: (§5) Inhibition of Escherichia coli DNA polymerase 3E assessed as incorporation of [3H]TMP into activated calf thymus DNA incubated with dATP, dCTP and [3H]TTP in absence of dGTP. An outline of the steps:
as §4

Experiment [4] relates to Staphylococcus aureus. The experiment can be described thus: Antibacterial activity against Staphylococcus aureus ATCC 25923 after 16 to 24 hrs by twofold serial dilution method. Format: functional.
The subject of experiment [5] is Staphylococcus aureus. Nature of the experiment: Antibacterial activity against methicillin-resistant Staphylococcus aureus ATCC 1094 after 16 to 24 hrs by twofold serial dilution method. Format: functional.
Experiment [6] relates to Enterococcus faecalis. The experiment can be described thus: Antibacterial activity against Enterococcus faecalis ATCC 29212 after 16 to 24 hrs by twofold serial dilution method. It counts as functional.
The subject of a further experiment is Enterococcus faecium. The experiment can be described thus: Antibacterial activity against Enterococcus faecium ATCC 19434 after 16 to 24 hrs by twofold serial dilution method. It counts as functional.
Experiment [7] has as its system Escherichia coli. The experiment can be described thus: Antibacterial activity against Escherichia coli J-53 after 16 to 24 hrs by twofold serial dilution method. Format: functional.
In experiment [8] the test system is Bacillus subtilis. The experiment can be described thus: Antibacterial activity against Bacillus subtilis BD54 after 16 to 24 hrs by twofold serial dilution method. Format: functional.
The subject of experiment [9] is Enterococcus faecalis. The experiment can be described thus: Antibacterial activity against vancomycin-resistant Enterococcus faecalis after 16 to 24 hrs by twofold serial dilution method.
Experiment [10] deals with Staphylococcus aureus. The experiment can be described thus: Antibacterial activity against Staphylococcus aureus Smith infected Swiss-webster mouse assessed as mouse survival at 100 mg/kg, ip administered 15 mins post-infection for 24 hrs relative to control. Format: functional. The note with it: route intraperitoneal. An outline of the steps: (§6)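 Male pathogen-free Swiss–Webster mice, 20–24 g, with free access to food and water. S. aureus Smith grown to log phase at 37 °C in LB, with CFU estimated from OD600. Cells washed in cold broth and injected IP in 0.5 mL broth. Groups of 5 or 10 mice dosed IP 15 min post-infection with vehicle (10% DMSO/peanut oil) or compound in vehicle. Daptomycin 30 mg/Kg in saline served as control.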

The test system of experiment [11] is Staphylococcus aureus. The experiment can be described thus: Antibacterial activity against Staphylococcus aureus Smith infected Swiss-webster mouse assessed as mouse survival at 30 mg/kg, ip administered 15 mins post-infection for 24 hrs relative to control. It counts as functional. The note with it: route intraperitoneal. An outline of the steps:
as §6

The subject of experiment [12] is Escherichia coli. Described as §5. The conditions noted are these: concentration not given here. In outline:
as §4

For experiment [13], the system named is Bacillus subtilis. Described as §1. The note with it: concentration not given here. In outline:
as §2

Experiment [14] deals with Bacillus subtilis. The description is as §3. Details: concentration or dose not given beside the values. The conditions noted are these: concentration not given here. In outline: as §4
The test system of experiment [15] is Staphylococcus aureus. Nature of the experiment: Antibacterial activity against Staphylococcus aureus ATCC 13709 (Smith) after 16 to 24 hrs by twofold serial dilution method. It counts as functional.
Experiment [16] deals with Staphylococcus aureus. Nature of the experiment: Antibacterial activity against Staphylococcus aureus Smith infected Swiss-webster mouse assessed as mouse survival at 10 mg/kg, ip administered 15 mins post-infection for 24 hrs relative to control. It counts as functional. The note with it: route intraperitoneal. An outline of the steps:
as §6

Experiment [17] deals with Staphylococcus aureus. The experiment can be described thus: Antibacterial activity against Staphylococcus aureus Smith infected Swiss-webster mouse assessed as mouse survival at 60 mg/kg, ip administered 15 mins post-infection for 24 hrs relative to control. The conditions noted are these: route intraperitoneal. Format: functional. An outline of the steps:
as §6

In brackets after ≈: the same amount, converted by molar mass.

As to `COCCCCn1c(C)nc2cc(NCc3ccc(Cl)c(Cl)c3)[nH]c(=O)c21`, the Ki in experiment [1] stood at 1250 nM; in [2], 2500 nM; in experiment [3], 426 µM. Moreover, the minimal inhibitory concentration (MIC) is 60 µg/mL (≈ 147 µM) against Staphylococcus aureus [4]; 5 µg/mL (≈ 12.2 µM) in the experiment on Staphylococcus aureus [5]; 80 µg/mL (≈ 195 µM) against Enterococcus faecalis [6]; 80 µg/mL (≈ 195 µM) against Enterococcus faecium; 80 µg/mL (≈ 195 µM) in the experiment on Escherichia coli [7]; 6.25 µg/mL (≈ 15.3 µM) in the experiment with Bacillus subtilis [8]. In the experiment with Enterococcus faecalis [9], this compound came in with a minimum inhibitory concentration (MIC) of 20 µg/mL (≈ 48.9 µM).

On to `CCc1cc(Nc2nc3ncn(CCCCCOC)c3c(=O)[nH]2)ccc1C`, for which the Ki turned out to be 260 nM in experiment [1] and 394000 nM in experiment [2]. In addition, the minimum inhibitory concentration (MIC) was 2.5 µg/mL (≈ 6.77 µM) against Staphylococcus aureus [5]; 10 µg/mL (≈ 27.1 µM) in the experiment with Enterococcus faecium; above 80 µg/mL in the experiment with Escherichia coli [7]; 1.25 µg/mL (≈ 3.38 µM) against Bacillus subtilis [8]; 5 µg/mL (≈ 13.5 µM) with Enterococcus faecalis [9]. Moreover, in the experiment with Staphylococcus aureus [10], the survival at 100 mg/kg worked out at 40%. The survival at 30 mg/kg with Staphylococcus aureus [11] came out at 20%.

With `CCc1cc(Nc2cc(=O)n(CCCCO)c(=O)[nH]2)ccc1C`, in [1], the Ki is 63 nM. The inhibition with Escherichia coli [12] was below 10%. Further, the minimal inhibitory concentration (MIC) against Escherichia coli [7] is above 80 µg/mL; against Bacillus subtilis [8], below 1.25 µg/mL; against Enterococcus faecalis [9] it was 5 µg/mL (≈ 15.8 µM). Further, the survival at 100 mg/kg in the experiment with Staphylococcus aureus [10] came out at 80%.

With `COCCCCn1cnc2c(=O)[nH]c(NCc3ccc(Cl)c(Cl)c3)nc21`, the inhibition in the experiment on Bacillus subtilis [13], with Bacillus subtilis [14] and with Escherichia coli [12] was below 10% each time. The MIC with Staphylococcus aureus [4], in the experiment on Staphylococcus aureus [15], in the experiment with Staphylococcus aureus [5], in the experiment on Enterococcus faecalis [6], with Escherichia coli [7] and in the experiment with Bacillus subtilis [8] was above 80 µg/mL throughout. In addition, the MIC with Enterococcus faecalis [9] is above 80 µg/mL.

As to `CCCCCCCCCC(=O)N[C@@H](Cc1c[nH]c2ccccc12)C(=O)N[C@H](CC(N)=O)C(=O)N[C@@H](CC(=O)O)C(=O)N[C@@H]1C(=O)NCC(=O)N[C@@H](CCCN)C(=O)N[C@@H](CC(=O)O)C(=O)N[C@H](C)C(=O)N[C@@H](CC(=O)O)C(=O)NCC(=O)N[C@H](CO)C(=O)N[C@@H]([C@H](C)CC(=O)O)C(=O)N[C@@H](CC(=O)c2ccccc2N)C(=O)O[C@@H]1C`, the survival at 10 mg/kg in the experiment on Staphylococcus aureus [16] was determined as 10%.

On to `CC(=O)OCCCCCn1cnc2nc(NCc3ccc(Cl)c(Cl)c3)nc(O)c21`, for which the MIC against Staphylococcus aureus [4] was 2.5 µg/mL (≈ 5.7 µM); in the experiment on Staphylococcus aureus [15], 1.25 µg/mL (≈ 2.85 µM); against Staphylococcus aureus [5], 1.25 µg/mL (≈ 2.85 µM); in the experiment with Enterococcus faecalis [6], 1.25 µg/mL (≈ 2.85 µM); in the experiment with Enterococcus faecium it was 1.25 µg/mL (≈ 2.85 µM); in the experiment on Escherichia coli [7] it was above 80 µg/mL. For the same compound, the minimum inhibitory concentration (MIC) in the experiment with Bacillus subtilis [8] came out at 1.25 µg/mL (≈ 2.85 µM); in the experiment on Enterococcus faecalis [9], 5 µg/mL (≈ 11.4 µM). The survival at 10 mg/kg in the experiment with Staphylococcus aureus [16] is 30%. Further, the survival at 30 mg/kg in the experiment with Staphylococcus aureus [11] worked out at 50%. Also, the survival at 60 mg/kg with Staphylococcus aureus [17] turned out to be 80%.

Turning to `COCCCCCn1cnc2cc(NCc3ccc(Cl)c(Cl)c3)[nH]c(=O)c21`, the Ki in experiment [1] came to 160 nM; in experiment [2], 420 nM; in experiment [3], 81 µM. Moreover, the minimum inhibitory concentration (MIC) with Staphylococcus aureus [4] was 2.5 µg/mL (≈ 6.11 µM); with Staphylococcus aureus [15] it was 1.25 µg/mL (≈ 3.05 µM); against Staphylococcus aureus [5], 2.5 µg/mL (≈ 6.11 µM); in the experiment on Enterococcus faecium, 1.25 µg/mL (≈ 3.05 µM); with Escherichia coli [7] it was above 80 µg/mL; in the experiment on Bacillus subtilis [8], 1.25 µg/mL (≈ 3.05 µM). Also, the minimal inhibitory concentration (MIC) against Enterococcus faecalis [9] turned out to be 5 µg/mL (≈ 12.2 µM). Moreover, the survival at 100 mg/kg with Staphylococcus aureus [10] was determined as 40%.
